For orientation: IC50 means the concentration needed to halve the response being measured. Low values mean greater potency, high ones weaker potency.

What all share (assay type): cell-based
The target in assay [1] is T1, NR1wt/NR2Dwt receptors (Rattus norvegicus, UniProt P35439+Q62645). Briefly: Kinetics of inhibition by MK-801, oocyte voltage-clamp. The note with it: trace of Fig. 1f.
In assay [2] the test system is NR1wt/NR2D-(2A NTD+L) receptors. The assay is described as above. The note with it: trace of Fig. 1f.
Assay [3] deals with NR1wt/NR2D-ΔNTD receptors. Described as above. Conditions: trace of Fig. 1f.
Assay [4] concerns NR1wt/NR2A-(2D NTD+L) receptors. The description is as above. Conditions: NR2A-(2D NTD+L) vs NR2Awt.
For the next assay, the target named is NR1-A652C/NR2D receptors (Homo sapiens, UniProt O15399+Q05586, A652C). Briefly: MTSEA-induced potentiation of currents. The note with it: NR2D-containing receptors (NR1-A652C).
The test system of assay [5] is NR1-A652C/NR2A-(2D NTD+L) receptors. Briefly: MTSEA-induced potentiation of currents. Conditions: NR2A-(2D NTD+L) vs NR2Awt.
In assay [6] the test system is NR1-A652C/NR2D-ΔNTD receptors. Briefly: MTSEA-induced potentiation of currents. The note with it: NR2D-ΔNTD vs NR2D.
Another assay deals with NR1wt/NR2Bwt receptors (Homo sapiens, UniProt Q05586+Q13224). Briefly: Zinc sensitivity. In outline:
(§1)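 Two-electrode voltage clamp was run at −60 mV at room temperature on oocytes nuclear-injected with NR1 and NR2 cDNAs (10 ng/µl, 1:1). […] Free zinc was buffered with tricine 10 mM (1 nM–1 µM) or ADA 1 mM (0.1–100 nM), and "0" zinc contained 10 µM DTPA. Dose-response curves gave IC50 and maximal inhibition.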

The next assay deals with NR1wt/NR2Awt receptors (Homo sapiens, UniProt Q05586+Q12879). The assay can be described thus: Zinc sensitivity. The method in brief:
as §1

Assay [7] addresses T1, NR1wt/NR2Dwt receptors. Briefly: Zinc sensitivity. The method in brief: as §1
For assay [8], the target named is NR1wt/NR2B-(2A NTD+L) receptors. Briefly: Zinc sensitivity. The method in brief:
as §1

For assay [9], the system named is receptors incorporating NR1wt and NR2Awt, NR2Bwt, NR2Dwt, NR2B-(2A NTD), NR2B-(2A NTD+L) or NR2D-(2A NTD+L). Briefly: Zinc sensitivity. Conditions: zinc dose-response, all constructs of Fig. 3a. The method in brief: as §1
The target in assay [10] is NR1wt/NR2B-(2A NTD) receptors. The assay can be described thus: Zinc sensitivity. The method in brief:
as §1

Assay [11] addresses NR1wt/NR2D-(2A NTD+L) receptors. The assay can be described thus: Zinc sensitivity. In outline:
as §1

T1 sequence (Q62645 28-1323, other chains not shown): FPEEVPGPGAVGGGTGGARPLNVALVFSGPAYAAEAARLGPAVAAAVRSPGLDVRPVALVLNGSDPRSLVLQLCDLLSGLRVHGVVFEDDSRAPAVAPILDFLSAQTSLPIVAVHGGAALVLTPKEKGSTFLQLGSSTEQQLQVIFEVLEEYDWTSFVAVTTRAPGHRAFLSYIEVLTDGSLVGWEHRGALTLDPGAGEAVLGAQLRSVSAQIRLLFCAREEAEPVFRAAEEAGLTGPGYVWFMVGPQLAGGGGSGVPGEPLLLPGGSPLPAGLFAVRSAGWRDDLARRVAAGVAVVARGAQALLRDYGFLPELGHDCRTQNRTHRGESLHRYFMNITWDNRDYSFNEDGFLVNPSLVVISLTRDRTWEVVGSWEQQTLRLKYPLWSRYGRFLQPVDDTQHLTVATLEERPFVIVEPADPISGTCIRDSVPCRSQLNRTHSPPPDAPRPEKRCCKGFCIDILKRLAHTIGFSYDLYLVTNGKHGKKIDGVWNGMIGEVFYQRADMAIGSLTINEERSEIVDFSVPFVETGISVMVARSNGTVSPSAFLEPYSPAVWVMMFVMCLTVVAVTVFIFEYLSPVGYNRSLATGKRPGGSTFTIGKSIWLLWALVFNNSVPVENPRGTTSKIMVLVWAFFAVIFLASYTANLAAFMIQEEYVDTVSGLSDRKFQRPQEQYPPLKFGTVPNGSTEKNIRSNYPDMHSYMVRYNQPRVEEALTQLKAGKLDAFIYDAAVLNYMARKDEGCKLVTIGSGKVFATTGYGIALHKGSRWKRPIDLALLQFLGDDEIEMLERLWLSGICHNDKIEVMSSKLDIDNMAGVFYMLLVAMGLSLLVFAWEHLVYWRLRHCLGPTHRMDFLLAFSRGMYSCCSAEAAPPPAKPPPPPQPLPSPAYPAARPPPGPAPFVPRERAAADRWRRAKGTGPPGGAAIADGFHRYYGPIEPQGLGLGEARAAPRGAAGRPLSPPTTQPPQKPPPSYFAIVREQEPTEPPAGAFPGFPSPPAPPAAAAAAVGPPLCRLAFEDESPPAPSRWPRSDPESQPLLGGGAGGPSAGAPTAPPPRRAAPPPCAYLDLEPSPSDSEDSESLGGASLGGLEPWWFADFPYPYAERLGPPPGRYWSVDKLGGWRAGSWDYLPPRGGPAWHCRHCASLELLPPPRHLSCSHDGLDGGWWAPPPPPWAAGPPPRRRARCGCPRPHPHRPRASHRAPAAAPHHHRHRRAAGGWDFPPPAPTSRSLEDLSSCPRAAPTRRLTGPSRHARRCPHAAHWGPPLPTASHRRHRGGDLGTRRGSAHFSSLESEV
Sequence of NR1wt/NR2Bwt receptors (Q13224 27-1484, other chains not shown): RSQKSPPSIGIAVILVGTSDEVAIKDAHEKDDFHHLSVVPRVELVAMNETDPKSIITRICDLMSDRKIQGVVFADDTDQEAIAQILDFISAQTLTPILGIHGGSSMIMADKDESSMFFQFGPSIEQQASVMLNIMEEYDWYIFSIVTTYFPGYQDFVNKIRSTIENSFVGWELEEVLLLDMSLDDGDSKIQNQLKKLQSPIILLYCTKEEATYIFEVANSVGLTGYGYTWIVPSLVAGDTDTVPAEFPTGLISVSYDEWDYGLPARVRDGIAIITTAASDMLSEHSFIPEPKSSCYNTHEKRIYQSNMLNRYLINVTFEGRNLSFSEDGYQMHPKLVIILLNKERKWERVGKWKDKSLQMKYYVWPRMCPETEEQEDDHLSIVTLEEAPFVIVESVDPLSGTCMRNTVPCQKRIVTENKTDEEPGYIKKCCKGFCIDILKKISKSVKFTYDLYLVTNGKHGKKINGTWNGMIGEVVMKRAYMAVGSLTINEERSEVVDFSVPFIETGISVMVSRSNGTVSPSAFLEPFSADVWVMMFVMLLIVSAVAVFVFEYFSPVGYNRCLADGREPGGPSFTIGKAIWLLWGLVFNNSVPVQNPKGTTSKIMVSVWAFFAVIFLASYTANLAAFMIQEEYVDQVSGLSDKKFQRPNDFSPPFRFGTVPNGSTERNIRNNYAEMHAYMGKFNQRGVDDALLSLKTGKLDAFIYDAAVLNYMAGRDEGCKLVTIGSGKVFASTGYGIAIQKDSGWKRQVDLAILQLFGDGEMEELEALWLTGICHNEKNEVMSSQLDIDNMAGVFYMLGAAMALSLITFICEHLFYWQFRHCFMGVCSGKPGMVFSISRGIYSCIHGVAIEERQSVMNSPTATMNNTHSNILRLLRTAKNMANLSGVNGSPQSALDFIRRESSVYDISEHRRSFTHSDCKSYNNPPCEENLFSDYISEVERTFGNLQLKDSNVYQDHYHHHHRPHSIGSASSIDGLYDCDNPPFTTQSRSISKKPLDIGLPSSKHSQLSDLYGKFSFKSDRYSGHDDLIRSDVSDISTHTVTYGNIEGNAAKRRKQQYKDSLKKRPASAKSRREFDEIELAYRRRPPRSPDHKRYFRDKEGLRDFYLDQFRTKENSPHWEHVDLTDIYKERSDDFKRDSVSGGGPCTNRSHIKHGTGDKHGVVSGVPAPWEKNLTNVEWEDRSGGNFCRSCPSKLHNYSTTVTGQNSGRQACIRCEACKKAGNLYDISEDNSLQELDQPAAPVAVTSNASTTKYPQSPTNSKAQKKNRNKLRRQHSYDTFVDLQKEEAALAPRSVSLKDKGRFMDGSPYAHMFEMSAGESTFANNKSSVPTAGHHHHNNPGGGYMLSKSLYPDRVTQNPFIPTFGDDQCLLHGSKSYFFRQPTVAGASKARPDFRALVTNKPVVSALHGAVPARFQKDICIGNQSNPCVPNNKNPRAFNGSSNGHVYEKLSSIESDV
Sequence of NR1wt/NR2Awt receptors (Q12879 23-1464, other chains not shown): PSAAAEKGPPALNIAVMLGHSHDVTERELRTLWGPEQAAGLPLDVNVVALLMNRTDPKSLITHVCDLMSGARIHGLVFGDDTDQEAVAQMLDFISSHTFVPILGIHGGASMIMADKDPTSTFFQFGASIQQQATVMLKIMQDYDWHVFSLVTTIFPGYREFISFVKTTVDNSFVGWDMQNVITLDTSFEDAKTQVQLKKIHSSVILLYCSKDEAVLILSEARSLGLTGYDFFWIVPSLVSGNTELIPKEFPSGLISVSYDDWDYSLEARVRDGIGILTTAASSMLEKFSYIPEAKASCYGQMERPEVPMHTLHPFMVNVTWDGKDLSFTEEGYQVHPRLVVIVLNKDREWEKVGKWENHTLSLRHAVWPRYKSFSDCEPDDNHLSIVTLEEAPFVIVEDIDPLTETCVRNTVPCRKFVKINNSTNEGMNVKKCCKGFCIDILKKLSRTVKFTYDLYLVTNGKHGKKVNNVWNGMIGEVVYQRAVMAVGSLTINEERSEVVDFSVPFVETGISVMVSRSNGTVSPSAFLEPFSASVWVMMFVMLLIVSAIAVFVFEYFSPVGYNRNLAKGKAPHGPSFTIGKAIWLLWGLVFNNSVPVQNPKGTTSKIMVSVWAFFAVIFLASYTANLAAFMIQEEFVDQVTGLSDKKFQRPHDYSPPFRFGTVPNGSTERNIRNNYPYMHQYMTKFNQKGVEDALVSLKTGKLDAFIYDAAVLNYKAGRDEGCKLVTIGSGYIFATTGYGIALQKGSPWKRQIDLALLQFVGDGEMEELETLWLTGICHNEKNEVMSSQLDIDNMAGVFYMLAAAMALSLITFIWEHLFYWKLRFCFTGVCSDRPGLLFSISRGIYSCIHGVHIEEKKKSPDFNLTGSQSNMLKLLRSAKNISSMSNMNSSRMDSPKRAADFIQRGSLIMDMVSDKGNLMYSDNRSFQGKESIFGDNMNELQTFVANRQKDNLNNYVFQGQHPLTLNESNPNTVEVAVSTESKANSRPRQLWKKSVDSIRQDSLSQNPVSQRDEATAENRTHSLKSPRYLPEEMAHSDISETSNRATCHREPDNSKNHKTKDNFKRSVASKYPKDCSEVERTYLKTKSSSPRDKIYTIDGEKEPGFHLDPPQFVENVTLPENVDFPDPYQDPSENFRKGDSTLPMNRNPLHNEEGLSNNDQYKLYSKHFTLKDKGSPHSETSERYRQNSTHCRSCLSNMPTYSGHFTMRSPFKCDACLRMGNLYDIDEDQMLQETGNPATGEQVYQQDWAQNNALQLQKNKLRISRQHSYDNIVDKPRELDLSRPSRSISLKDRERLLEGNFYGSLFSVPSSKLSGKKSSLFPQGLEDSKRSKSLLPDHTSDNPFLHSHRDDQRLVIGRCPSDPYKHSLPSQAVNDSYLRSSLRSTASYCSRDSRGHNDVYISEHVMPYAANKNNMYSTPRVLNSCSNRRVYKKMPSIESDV

`C[C@]12N[C@H](Cc3ccccc31)c1ccccc12` [MK-801]: the results for the “τon of inhibition by MK-801” value (at NR1wt/NR2Dwt receptors [1]; in assay [2]; in assay [3]) were 32 s, 1.6 s and 5.7 s, respectively. Moreover, the “MK-801 inhibition slower than at NR2Awt-containing receptors” value in [4] is 15 fold.
As for `Br.CS(=O)(=O)SCCN` [MTSEA, 2-aminoethylmethanethiosulfonatehydrobromide], at NR1-A652C/NR2D receptors, the MTSEA-induced potentiation was ~ 300 fold. Also, the “Higher MTSEA-potentiation than NR2Awt-containing receptors” value in assay [5] is on record as 17 fold. The “Decrease in MTSEA potentiation on deleting the NR2D-NTD” value in assay [6] is recorded as 4 fold.
Consider `[Zn+2]` [Zinc, zinc], for which the IC50 amounted to 720 nM at NR1wt/NR2Bwt receptors; 7.5 nM against NR1wt/NR2Awt receptors; 7800 nM on NR1wt/NR2Dwt receptors [7]; 5.4 nM in assay [8]; 0.2 nM in assay [10]; 1.5 nM in assay [11]. Moreover, the Inhibmax was 98% at NR1wt/NR2Bwt receptors; 81% at NR1wt/NR2Awt receptors; 100% on NR1wt/NR2Dwt receptors [7]; 86% in assay [8]; 83% in assay [10]; 90% in assay [11]. The nH in assay [9] was 0.9–1.2.

The values above are taken from article PMC2711440 (Nature, 2009).
